Experimental data: ChEMBL document CHEMBL1124192, “Cyclopentenylcytosine. A carbocyclic nucleoside with antitumor and antiviral properties” (J Med Chem, 1988)
≈ marks a conversion by molar mass, not a printed value. Where “and” joins values, the source holds several entries; their conditions need not be identical. Equal values may be shown once.

How the values were obtained:
L1210 [1] = experiment: Compound was tested for antitumor activity against L1210 leukemia in mouse at dose 1.5 mg/kg administered subcutaneously in experiment 1; type: functional; settings: L1210, sc, route subcutaneous
Procedure, shortened: (§1)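 Mice bearing L1210, L1210/ara-C, P388 or P388/ara-C leukaemia. Tumour implanted at the site each line names: ip, sc or ic. Drug given ip in physiologic saline on a QD1-9 schedule, at several dose levels per experiment. Life-span runs ended on day 30. Read-out is median % increase in life span versus tumoured untreated controls, with long-term survivors included.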

P388 [2] = experiment: Compound was tested for antitumor activity against P388 leukemia in mouse at dose 1.5 mg/kg administered intraperitoneally in experiment 2; type: functional; settings: P388, ip, route intraperitoneal; procedure, shortened: as §1
Human alphaherpesvirus 3 [3] = experiment: Compound was tested for antiviral activity against Varicella-Zoster from human diploid foreskin cells in mono layer culture at 100 ug/ml; type: functional
Procedure, shortened: (§2)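 VZV isolate DM625 on Huf cells (human diploid foreskin monolayers). Inoculum was left on after 1 h adsorption at 37 °C. Drug overlay in MEM + 2% FBS without agarose, refed with fresh drug at 72 h, in 2% CO2. Cells fixed in 10% formalin and stained with methylene blue; plaques counted day 6. % plaque reduction versus untreated virus controls, triplicates.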

L1210 [4] = experiment: Compound was tested for antitumor activity against L1210 leukemia in mouse at dose 2.25 mg/kg administered intraperitoneally in experiment 1; type: functional; settings: L1210, ip, route intraperitoneal; procedure, shortened: as §1
Vero [5] = experiment: Cytotoxicity of compound was determined by reduction in number of viable vero monolayer cells after treatment with 1 ug/mL for 4 days; type: functional, Chlorocebus sabaeus
Procedure, shortened: (§3)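 Vero monolayers in duplicate cultures, exposed to each drug concentration in medium at 37 °C in a CO2 incubator for 4 days. Viable cells counted by trypan blue exclusion, and % reduction calculated against untreated control cultures.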

L1210 [6] = experiment: Number of 60-day survivors out of 9 tested at dose 1.5 mg/kg administered intraperitoneally; type: functional, Mus musculus; settings: route intraperitoneal
L1210 [7] = experiment: Compound was tested for antitumor activity against L1210 leukemia in mouse at dose 2.25 mg/kg administered intraperitoneally in experiment 2; type: functional; settings: L1210, ip, route intraperitoneal; procedure, shortened: as §1
L1210 [8] = experiment: Compound was tested for antitumor activity against L1210 leukemia in mouse at dose 1 mg/kg administered intraperitoneally in experiment 1; type: functional; settings: L1210, ip, route intraperitoneal; procedure, shortened: as §1
Cytomegalovirus [9] = experiment: Log value for antiviral activity against Cytomegalovirus (AD169) from MRC5 diploid human embryonic lung cells at 1 ug/mL; type: functional
Procedure, shortened: (§4)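 CMV AD169 yield reduction in MRC5 cells. Subconfluent monolayers infected at MOI 0.2 PFU/cell for 1.5 h at 37 °C, rinsed, then fed drug in MEM + 2% FBS, in duplicate. Drug refed on day 3, cultures harvested on day 6 by freeze-thaw and pooled. Yield titrated by plaque assay under 0.25% agarose overlay for 5–6 days, then formalin-fixed and methylene blue-stained for plaque counts.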

P388 [10] = experiment: Compound was tested for antitumor activity against P388 leukemia in mouse at dose 1 mg/kg administered intraperitoneally in experiment 1; type: functional; settings: P388, ip, route intraperitoneal; procedure, shortened: as §1
Mus musculus [11] = experiment: Compound was tested for antitumor activity against human A549 lung tumor xenografts in athymic mice at dose 2 mg/kg administered subrenal capsule in experiment 2; type: functional
L1210 [12] = experiment: Median percent increase in life span of tumored, treated mice relative to tumored, untreated controls after intraperitoneal dose 0.5 mg/kg daily(for every 3 hr); type: functional; settings: Mus musculus, L1210, ip
L1210 [13] = experiment: Compound was tested for antitumor activity against L1210 leukemia in mouse at dose 1 mg/kg administered intraperitoneally in experiment 2; type: functional; settings: L1210, ip, route intraperitoneal; procedure, shortened: as §1
Mus musculus [14] = experiment: Compound was tested for antitumor activity against human LOX melanoma tumor xenografts in athymic mice at dose 1.5 mg/kg administered intraperitoneally in experiment 2; type: functional; settings: ip, route intraperitoneal
Procedure, shortened: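 Athymic mice carrying human LOX melanoma. Drug given ip in saline on a QD1-9 schedule, at several dose levels. Life-span experiment ended on day 30. Read-out is % increase in life span versus untreated tumoured controls, with long-term survivors included.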

Human alphaherpesvirus 3 [15] = experiment: Compound was tested for antiviral activity against Varicella-Zoster from human diploid foreskin cells in mono layer culture at 320 ug/ml; type: functional; procedure, shortened: as §2
Cytomegalovirus [16] = experiment: Log value for antiviral activity against Cytomegalovirus (AD169) from MRC5 diploid human embryonic lung cells at 100 ug/mL; type: functional; procedure, shortened: as §4
L1210 [17] = experiment: Number of 60-day survivors out of 10 tested at dose 2.25 mg/kg administered intraperitoneally; type: functional, Mus musculus; settings: route intraperitoneal
[18] = test system: Japanese encephalitis virus; experiment: Inhibitory dose of compound required to inhibit cytopathogenic effects of Japanese encephalitis virus with […] strain in vero cells; type: functional; settings: read-out: ID50 (the source's name)
Human alphaherpesvirus 3 [19] = experiment: Compound was tested for antiviral activity against Varicella-Zoster from human diploid foreskin cells in mono layer culture at 0.032 ug/ml; type: functional; procedure, shortened: as §2
Human alphaherpesvirus 3 [20] = experiment: Compound was tested for antiviral activity against Varicella-Zoster from human diploid foreskin cells in mono layer culture at 0.01 ug/ml; type: functional; procedure, shortened: as §2
Yellow fever virus [21] = experiment: Inhibitory dose of compound required to inhibit cytopathogenic effects of yellow fever virus with asibi strain in vero cells; type: functional; settings: read-out: ID50 (the source's name)
L1210 [22] = experiment: (§5) Log cell kill at the end of treatment at dose 1 mg/kg administered intraperitoneally; type: functional, Mus musculus; settings: route intraperitoneal
P388 [23] = experiment: as §5; type: functional, Mus musculus; settings: route intraperitoneal
Cytomegalovirus [24] = experiment: Log value for antiviral activity against Cytomegalovirus (AD169) from MRC5 diploid human embryonic lung cells at 0.1 ug/mL; type: functional; procedure, shortened: as §4
L1210 [25] = experiment: Compound was tested for antitumor activity against L1210/ara-C leukemia in mouse at dose 1.5 mg/kg administered intraperitoneally; type: functional; settings: L1210, ip, route intraperitoneal; procedure, shortened: as §1
Punta Toro virus = experiment: Inhibitory dose of compound required to inhibit cytopathogenic effects of Punta toro virus with adames strain in vero cells; type: functional; settings: read-out: ID50 (the source's name)
L1210 [26] = experiment: Compound was tested for antitumor activity against L1210/ara-C leukemia in mouse at dose 2.25 mg/kg administered intraperitoneally; type: functional; settings: L1210, ip, route intraperitoneal; procedure, shortened: as §1
Vero [27] = experiment: Cytotoxicity of compound was determined by reduction in number of viable vero monolayer cells after treatment with 320 ug/mL for 4 days; type: functional, Chlorocebus sabaeus; procedure, shortened: as §3
Cytomegalovirus [28] = experiment: Log value for antiviral activity against Cytomegalovirus (AD169) from MRC5 diploid human embryonic lung cells at 0.32 ug/mL; type: functional; procedure, shortened: as §4
Yellow fever virus [29] = experiment: Tested for inhibition of virus-induced cytopathogenic effect and cytotoxicity of compound against yellow fever virus with asibi strain vero cell; type: functional
Mus musculus [30] = experiment: Compound was tested for antitumor activity against human A549 lung tumor xenografts in athymic mice at dose 1.5 mg/kg administered subrenal capsule in experiment 1; type: functional
L1210 [31] = experiment: Median percent increase in life span of tumored, treated mice relative to tumored, untreated controls after intraperitoneal dose 4 mg/kg daily (every 4th day); type: functional; settings: Mus musculus, L1210, ip
Vero [32] = experiment: Cytotoxicity of compound was determined by reduction in number of viable vero monolayer cells after treatment with 0.1 ug/mL for 4 days; type: functional, Chlorocebus sabaeus; procedure, shortened: as §3
[33] = Ratio of minimum drug concentration to ID50 of the compound (Indiana strain); type: ADME
Vero [34] = experiment: Cytotoxicity of compound was determined by reduction in number of viable vero monolayer cells after treatment with 10 ug/mL for 4 days; type: functional, Chlorocebus sabaeus; procedure, shortened: as §3

Nc1ccn([C@@H]2C=C(CO)[C@@H](O)[C@H]2O)c(=O)n1
ILS at 1.5 mg/kg (L1210 [1]): 109%
ILS at 1.5 mg/kg (P388 [2]): 69%
Plaque reduction (Human alphaherpesvirus 3 [3]): 41%
ILS at 2.25 mg/kg (L1210 [4]): 125%
Reduction (Vero [5]): 61%
No. of survivors (L1210 [6]): 5 count
ILS at 2.25 mg/kg (L1210 [7]): 57%
ILS at 1 mg/kg (L1210 [8]): 212%
Reduction in virus yield (Cytomegalovirus [9]): 1.4 pfu/ml
ILS at 1 mg/kg (P388 [10]): 88%
ILS at 2 mg/kg (Mus musculus [11]): 92%
ILS at 0.5 mg/kg (L1210 [12]): 116%
ILS at 1 mg/kg (L1210 [13]): 201%
ILS at 1.5 mg/kg (Mus musculus [14]): 80%
Plaque reduction (Human alphaherpesvirus 3 [15]): 36%
Reduction in virus yield (Cytomegalovirus [16]): 2 pfu/ml
No. of survivors (L1210 [17]): 6
IC50 [18]: 0.1 mg/L (≈ 0.418 µM)
Plaque reduction (Human alphaherpesvirus 3 [19]): 3%
Plaque reduction (Human alphaherpesvirus 3 [20]): 0%
IC50 (Yellow fever virus [21]): 5.05 mg/L (≈ 21.1 µM)
LCK (L1210 [22]): >6 and >5.8
LCK (P388 [23]): 0.9
Reduction in virus yield (Cytomegalovirus [24]): 0.8 pfu/ml
ILS at 1.5 mg/kg (L1210 [25]): > 650%
IC50 (Punta Toro virus): 1.01 mg/L (≈ 4.22 µM)
ILS at 2.25 mg/kg (L1210 [26]): > 650%
Reduction (Vero [27]): 67%
Reduction in virus yield (Cytomegalovirus [28]): 1.3 pfu/ml
Virus rating (Yellow fever virus [29]): 0.9
ILS at 1.5 mg/kg (Mus musculus [30]): -59%
ILS at 4 mg/kg (L1210 [31]): 91%
Reduction (Vero [32]): 50%
Therapeutic index [33]: 0.4
selectivity ratio ([33]; read-out: Therapeutic index): 0.6
Reduction (Vero [34]): 64%
